System in one data set: not listed separately
The data set is described as follows: Clearance in human liver microsomes. The class given is ADME, Microsome. To be noted: read-out: CLH. The gist of the method: (§1)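 Compounds incubated at 37 °C with human or mouse liver microsomes.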
Consider `COC[C@@H](Oc1cc(C[C@@H]2C[S@@+]([O-])C[C@H](NCc3cccc(OC(F)(F)F)c3)[C@H]2O)cc(F)c1N)C(F)(F)F`, for which the microsomal CLint is 300 µL/min/mg.
Same read-out and setting: to `COC[C@@H](Oc1cc(C[C@@H]2C[S@@+]([O-])C[C@H](NCc3cnn(CC(C)(C)C)c3)[C@H]2O)cc(F)c1N)C(F)(F)F` belongs 140 µL/min/mg; to `COC[C@@H](Oc1cc(C[C@@H]2C[S@@+]([O-])C[C@H](NCc3cc(CC(C)(C)C)on3)[C@H]2O)cc(F)c1N)C(F)(F)F`, 580 µL/min/mg; to `COC[C@@H](Oc1cc(C[C@@H]2C[S@@+]([O-])C[C@H](NCc3cc(C(C)(C)C)ccn3)[C@H]2O)cc(F)c1N)C(F)(F)F`, 140 µL/min/mg.
Same read-out and setting: to `COC[C@@H](Oc1cc(C[C@@H]2C[S+]([O-])C[C@H](N)[C@H]2O)cc(F)c1N)C(F)(F)F` (stereo not given in full) belongs 190 µL/min/mg; to `COC[C@@H](Oc1cc(C[C@@H]2C[S@@+]([O-])C[C@H](NCc3cccc(C(C)C)c3)[C@H]2O)cc(F)c1N)C(F)(F)F`, 690 µL/min/mg.

System in a further data set: not listed separately
In words: Lipophilicity, log P of the compound. The class given is physicochemical. To be noted: octanol/water.
Regarding `CC(C)(C)c1cccc(CN[C@H]2CS(=O)(=O)C[C@@H](Cc3cc(F)c(N)c(OC(C(F)(F)F)C(F)(F)F)c3)[C@@H]2O)c1`, the logP stood at 5.1.
In turn, `COC[C@@H](Oc1cc(C[C@@H]2C[S@@+]([O-])C[C@H](NCc3cccc(OC(F)(F)F)c3)[C@H]2O)cc(F)c1N)C(F)(F)F` displayed a logP of 3.7.
Still for that read-out and setting: to `COC[C@@H](Oc1cc(C[C@@H]2C[S@@+]([O-])C[C@H](NCc3cnn(CC(C)(C)C)c3)[C@H]2O)cc(F)c1N)C(F)(F)F` belongs 2.9; to `COC[C@@H](Oc1cc(C[C@@H]2C[S@@+]([O-])C[C@H](NCc3cc(CC(C)(C)C)on3)[C@H]2O)cc(F)c1N)C(F)(F)F`, 3.1.
In turn, `COC[C@@H](Oc1cc(C[C@@H]2C[S@@+]([O-])C[C@H](NCc3cc(C(C)(C)C)ccn3)[C@H]2O)cc(F)c1N)C(F)(F)F` displayed a logP of 3.5.
Take `CC(C)(C)c1cccc(CN[C@H]2C[S@@+]([O-])C[C@@H](Cc3cc(F)c(N)c(OC(C(F)(F)F)C(F)(F)F)c3)[C@@H]2O)c1`: the logP amounted to 4.9.
Regarding `COc1cc(C[C@@H]2C[S@@+]([O-])C[C@H](NCc3cccc(C(C)(C)C)c3)[C@H]2O)cc(F)c1N`, the logP came out at 3.5.
Compound `CC(C)(C)c1cccc(CN[C@H]2C[S@+]([O-])C[C@@H](Cc3cc(F)c(N)c(O[C@H](CO)C(F)(F)F)c3)[C@@H]2O)c1` yielded a logP of 3.7.
The same measure, in the same setting: the result for `COC[C@@H](Oc1cc(C[C@@H]2C[S@@+]([O-])C[C@H](NCc3cccc(C(C)C)c3)[C@H]2O)cc(F)c1N)C(F)(F)F` reads 3.7.

System in the next data set: not listed separately
In words: Clearance in mouse liver microsomes. It is filed as ADME, Microsome. To be noted: read-out: CLH. In a few lines: as §1
As for `COC[C@@H](Oc1cc(C[C@@H]2C[S@@+]([O-])C[C@H](NCc3cccc(OC(F)(F)F)c3)[C@H]2O)cc(F)c1N)C(F)(F)F`, the microsomal CLint worked out at 180 µL/min/mg.
As to `COC[C@@H](Oc1cc(C[C@@H]2C[S@@+]([O-])C[C@H](NCc3cnn(CC(C)(C)C)c3)[C@H]2O)cc(F)c1N)C(F)(F)F`, the microsomal CLint was found to be 380 µL/min/mg.
Same read-out and setting: to `COC[C@@H](Oc1cc(C[C@@H]2C[S@@+]([O-])C[C@H](NCc3cc(CC(C)(C)C)on3)[C@H]2O)cc(F)c1N)C(F)(F)F` belongs 510 µL/min/mg.
In the case of `COC[C@@H](Oc1cc(C[C@@H]2C[S@@+]([O-])C[C@H](NCc3cc(C(C)(C)C)ccn3)[C@H]2O)cc(F)c1N)C(F)(F)F`, the microsomal CLint is 400 µL/min/mg.
Same read-out and setting: to `COC[C@@H](Oc1cc(C[C@@H]2C[S+]([O-])C[C@H](N)[C@H]2O)cc(F)c1N)C(F)(F)F` (stereo not given in full) belongs 180 µL/min/mg.
Regarding `COC[C@@H](Oc1cc(C[C@@H]2C[S@@+]([O-])C[C@H](NCc3cccc(C(C)C)c3)[C@H]2O)cc(F)c1N)C(F)(F)F`, the microsomal CLint was found to be 550 µL/min/mg.

System in the next data set: not listed separately
The data set is described as follows: Apparent permeability of the compound in MDCK cells expressing human MDR1. It is filed as ADME, cell-based, Canis lupus familiaris. To be noted: dog. The gist of the method:
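Apparent permeability (Papp, […]) measured across MDR1-MDCK cell monolayers transfected with human MDR1.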
As to `CC(C)(C)c1cccc(CN[C@H]2CS(=O)(=O)C[C@@H](Cc3cc(F)c(N)c(OC(C(F)(F)F)C(F)(F)F)c3)[C@@H]2O)c1`, the Papp worked out at 4 ×10⁻⁶ cm/s.
For the compound `COC[C@@H](Oc1cc(C[C@@H]2C[S@@+]([O-])C[C@H](NCc3cccc(OC(F)(F)F)c3)[C@H]2O)cc(F)c1N)C(F)(F)F`, the Papp came to 31 ×10⁻⁶ cm/s.
`COC[C@@H](Oc1cc(C[C@@H]2C[S@@+]([O-])C[C@H](NCc3cnn(CC(C)(C)C)c3)[C@H]2O)cc(F)c1N)C(F)(F)F`: the Papp amounted to 10 ×10⁻⁶ cm/s.
On to `COC[C@@H](Oc1cc(C[C@@H]2C[S@@+]([O-])C[C@H](NCc3cc(CC(C)(C)C)on3)[C@H]2O)cc(F)c1N)C(F)(F)F`, for which the apparent permeability (Papp) worked out at 19 ×10⁻⁶ cm/s.
Same read-out and setting: the result for `COC[C@@H](Oc1cc(C[C@@H]2C[S@@+]([O-])C[C@H](NCc3cc(C(C)(C)C)ccn3)[C@H]2O)cc(F)c1N)C(F)(F)F` reads 19 ×10⁻⁶ cm/s; that for `CC(C)(C)c1cccc(CN[C@H]2C[S@@+]([O-])C[C@@H](Cc3cc(F)c(N)c(OC(C(F)(F)F)C(F)(F)F)c3)[C@@H]2O)c1`, 11 ×10⁻⁶ cm/s; that for `COc1cc(C[C@@H]2C[S@@+]([O-])C[C@H](NCc3cccc(C(C)(C)C)c3)[C@H]2O)cc(F)c1N`, 22 ×10⁻⁶ cm/s.
Turning to `CC(C)(C)c1cccc(CN[C@H]2C[S@+]([O-])C[C@@H](Cc3cc(F)c(N)c(O[C@H](CO)C(F)(F)F)c3)[C@@H]2O)c1`, the Papp worked out at 16 ×10⁻⁶ cm/s.
Regarding `CC(C)(C)c1cccc(CN[C@H]2C[S@+]([O-])C[C@@H](Cc3cc(O)c(N)c(F)c3)[C@@H]2O)c1`, the Papp was 9 ×10⁻⁶ cm/s.
Regarding `COC[C@@H](Oc1cc(C[C@@H]2C[S@@+]([O-])C[C@H](NCc3cccc(C(C)C)c3)[C@H]2O)cc(F)c1N)C(F)(F)F`, the Papp turned out to be 20 ×10⁻⁶ cm/s.

System in another data set: not listed separately
In words: Drug level in APP51/16 transgenic female mouse blood at 100 umol/kg, po after 4 hrs. It is filed as ADME, organism-based. To be noted: whole blood, read-out: Drug uptake. The gist of the method: (§2)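 APP51/16 transgenic mice received an oral suspension in water with 2% cremophor. Parent inhibitor measured 4 h post-dose in blood (nmol/mL) and brain (nmol/g).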
`COC[C@@H](Oc1cc(C[C@@H]2C[S@@+]([O-])C[C@H](NCc3cccc(C(C)C)c3)[C@H]2O)cc(F)c1N)C(F)(F)F`: the concentration at 4 h stood at 1600 nM.

System in the next data set: not listed separately
The data set is described as follows: Dissociation constant, pKa of the compound. It is filed as physicochemical.
Details: not given
The gist of the method: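 Measured by multi-wavelength UV spectroscopy across a linear pH gradient of 2–12 units.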
`CC(C)(C)c1cccc(CN[C@H]2CS(=O)(=O)C[C@@H](Cc3cc(F)c(N)c(OC(C(F)(F)F)C(F)(F)F)c3)[C@@H]2O)c1`: the pKa stood at 5.7.
In turn, `COC[C@@H](Oc1cc(C[C@@H]2C[S@@+]([O-])C[C@H](NCc3cc(CC(C)(C)C)on3)[C@H]2O)cc(F)c1N)C(F)(F)F` displayed a pKa of 4.9.

The next data set concerns Brain. The data set is described as follows: Drug level in APP51/16 transgenic female mouse brain at 100 umol/kg, po after 4 hrs. It is filed as ADME, organism-based. To be noted: in vivo. The gist of the method:
as §2
Turning to `COC[C@@H](Oc1cc(C[C@@H]2C[S@@+]([O-])C[C@H](NCc3cccc(C(C)C)c3)[C@H]2O)cc(F)c1N)C(F)(F)F`, the Drug uptake amounted to 0.2 nmol/g.
